Screening data from PubChem BioAssay.
ABHD4 inh – ABHD4 (mouse) inhibition, primary FP screen. purified mABHD4, FP-Rh probe fluorescence polarization. inhibition, % at 8.92 µM. 370,000 tested, 0.54% active. AID 720543;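 active means inhibition exceeding the mean over every tested compound plus 3 SD, cut at about 30% in these data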;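 further: 0% = plate median of compound wells and 100% = S159A mutant with DMSO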
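system = mouse ABHD4 enzyme, wild type | medium = HEPES pH 7.0, NaCl, Pluronic buffer | also added = FP-Rh probe | incubation = Enzyme–compound pre-incubation 45 min, then probe 60 min, both 25 °C | technique = fluorescence polarization, excitation 525 nm, emission 598 nm, BODIPY TMR filters | controls = S159A mutant high control, sample median low control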
SIAE inh – human SIAE inhibition, primary screen | Q9HAT2 | SIAE FP-Rh probe binding, fluorescence polarization | inhibition, % at 9.66 µM | 370,000 tested, 0.69% active | AID 1053197;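 active means inhibition above a cutoff: mean of compounds within the control limits plus 3 SD of those, cut at about 17% in these data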;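 further: 0% = plate median of compound wells and 100% = probe without SIAE protein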
HTRA1 inh – inhibitors of human serine peptidase HTRA1; inhibition, % at 5.96 µM; 340,000 tested, 0.5% active; Q92743; recombinant HTRA1, FP-rhodamine activity-based probe, fluorescence polarization; AID 504803; in the data active means inhibition above about 36%;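 further: 0% = enzyme with DMSO and 100% = wells lacking enzyme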
Target sequence (Q92743 whole entry, looked up): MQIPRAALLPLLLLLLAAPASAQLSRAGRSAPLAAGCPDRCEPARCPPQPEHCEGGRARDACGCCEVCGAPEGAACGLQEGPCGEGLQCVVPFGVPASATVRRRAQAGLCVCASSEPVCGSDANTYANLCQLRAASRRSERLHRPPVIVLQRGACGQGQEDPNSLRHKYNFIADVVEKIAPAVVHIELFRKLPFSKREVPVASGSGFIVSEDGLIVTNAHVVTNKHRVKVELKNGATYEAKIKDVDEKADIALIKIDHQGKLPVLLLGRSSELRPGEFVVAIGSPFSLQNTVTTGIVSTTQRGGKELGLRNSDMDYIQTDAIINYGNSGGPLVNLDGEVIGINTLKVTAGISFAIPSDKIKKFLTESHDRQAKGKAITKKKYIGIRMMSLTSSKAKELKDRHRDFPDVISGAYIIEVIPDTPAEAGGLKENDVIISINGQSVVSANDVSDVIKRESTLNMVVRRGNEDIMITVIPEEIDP
PRMT1 inh – blocks human protein arginine methyltransferase 1; inhibition, % at 2.79 µM; AID 652257; 370,000 tested, 1.3% active; Q99873; recombinant PRMT1, activity-based probe fluorescence polarization;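 active means inhibition above about 21% made by adding two undisclosed values, limit read from the data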
TCR CD3 inh – inhibitors of human TCR-CD3 interaction | TAMRA-labeled TCR probe fluorescence, biochemical | inhibition, % at 9.4 µM | 360,000 tested, 0.37% active; in the data active means inhibition above about 19%;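 further: recombinant mutant TCR 2C K166C tagged with TAMRA read by polarization; 0% = receptor in buffer alone and 100% = receptor with positive control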
SIAE inh conf – human SIAE inhibition, confirmation | inhibition, % at 9.66 µM | AID 1117263 | shares compounds with SIAE inh | 2,300 tested, 13% active | SIAE FP-Rh activity-based probe, fluorescence polarization;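 active means mean inhibition of the replicates above the hit cutoff set in the primary screen, cut at about 17% in these data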;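 further: 0% = SIAE with DMSO and probe and 100% = probe without SIAE; inhibitors lower polarization as more probe stays unbound to SIAE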
Active calls of the source: *; x = no result given. Only some compounds are listed: those with a hit (about 2.5% of all), similar ones and a draw of the others.

SMILES	ABHD4 inh	SIAE inh	HTRA1 inh	PRMT1 inh	TCR CD3 inh	SIAE inh conf
COC(=O)[C@]12C[C@H](CC(=O)NCc3ccc(OC)c(OC)c3)C(=O)N(CCc3ccc(OC)c(OC)c3)C1=C[C@H](C1CCCC1)O[C@@H]2C	-1.2	0.2	x	-2.7	x	x
CNC(=S)N1CCc2ccccc2C1	4.8	29.7*	-1.4	1.2	-1.8	5.2
CN1Cc2c(N3CCOCC3)nc3sc(C(=O)c4ccc(Br)cc4)c(N)c3c2CC1(C)C	15.1	7.7	x	10.7	-4.0	x
Cc1cnc(C(=O)Oc2ccc(-c3ccccc3)cc2)cn1	3.3	17.4*	-3.3	2.2	-2.0	-7.0
CCN(CC)c1ccc2cc(C(N)=O)c(=N)oc2c1	8.9	-4.1	x	-7.5	1.1	x
Cc1ccnc(NC(c2ccccc2)c2ccc3cccnc3c2O)c1 (centres undefined)	11.9	2.9	15.3	9.3	-4.6	x
CCOc1ccc(C=NNc2ccc(S(=O)(=O)Nc3ccccc3C(=O)O)cc2[N+](=O)[O-])cc1	x	10.2	11.2	x	x	x
COC(=O)[C@]12C[C@H](CC(=O)NCC34CC5CC(CC(C5)C3)C4)C(=O)N(Cc3cccc4ccccc34)C1=C[C@H](COCc1ccccc1)O[C@@H]2C	5.0	-1.6	x	3.4	x	x
CCO/C=C/C(O)(CNC(=O)c1ccc(C(C)(C)C)cc1)C(F)(F)F (centres undefined)	-12.4	59.6*	-5.3	0.3	-5.2	-1.5
C[C@H](O)[C@@H]1CN2CCc3c([nH]c4c(-c5ccccc5)cccc34)[C@@H]2C[C@@H]1N(C)CC1CCCCC1	1.6	8.6	x	-0.5	x	x
COc1ccc(NC(=O)Nc2cc(C)cc(C)c2)cn1	-3.4	-2.4	-0.3	12.3	-0.4	x
Nc1ccccc1SC(CC(=O)c1ccccc1)c1ccccc1 (centres undefined)	x	x	-8.2	x	x	x
Cc1cc(C)c(NC(=O)C2=COCCO2)c(C)c1	0.6	17.1*	2.3	-2.4	-0.7	3.6
COc1cc(NC(=O)c2ccc(F)cc2)c(OC)cc1NC(=O)CN1CCOCC1	-3.6	0.2	3.8	-2.8	6.1	x
Cc1ccc(OCC(=O)OCc2nc3scc(-c4ccccc4)c3c(=O)[nH]2)cc1C	-1.0	18.4*	-6.4	0.2	8.4	-5.8
CN1Cc2c(N3CCOCC3)nc3sc(C#N)c(N)c3c2CC1(C)C	4.6	19.9*	5.9	-2.2	4.0	4.0
CCn1c(=O)n(CC)c2cc(N3CCCC3)c(NC(=O)c3ccc(F)cc3)cc21	8.5	18.2*	2.3	3.0	1.4	2.9
O=C(CCc1c[nH]c2ccccc12)NCCc1ccc2c(c1)OCCO2	-0.4	17.2*	-1.0	6.7	-2.2	-1.8
O=C(Nc1ccc2cn[nH]c2c1)c1c(Cl)cccc1Cl	-2.0	-1.4	-7.5	7.2	2.0	x
Cc1ccc(C(=O)NCc2cccc(C(F)(F)F)c2)cc1S(=O)(=O)N1CCCCC1	-1.5	24.6*	-6.7	-1.9	3.7	3.2
COc1ccc(C(C)(C)C)cc1NC(=O)Nc1ccc2c(c1)OCO2	-3.8	21.4*	3.9	1.9	5.7	6.1
CCOc1ccc(S(=O)(=O)n2cnc(C)c2)cc1	6.0	17.1*	9.6	-6.3	-0.5	4.8
COc1ccc(C2CC(c3ccccc3)=NN2c2ccc(/C=N/NC(=O)c3ccncc3)cc2)cc1 (centres undefined)	11.4	17.2*	3.7	-1.4	0.6	7.1
CCN(CC)C(=O)CC[C@@H]1CC[C@]2(CCCN(Cc3nccs3)C2)O1	5.0	4.9	x	-0.4	x	x
Oc1ccc(NC(=S)N=Nc2c(O)[nH]c3ccccc23)cc1	18.9	18.9*	14.2	-2.6	2.8	-6.0
SMILES	ABHD4 inh	SIAE inh	HTRA1 inh	PRMT1 inh	TCR CD3 inh	SIAE inh conf
COc1cc(/C=N/NC(=O)c2ccc(N)cc2)ccc1OC(=O)c1cccc(C)c1	5.1	21.8*	-29.4	-3.7	0.6	-2.3
Cc1cccc(CNC(=S)OC2CCC23CCC(c2ccccc2)CC3)c1 (centres undefined)	-17.2	-5.3	x	5.5	x	x
C=CCn1c(CNC(=O)c2cccs2)nnc1SCC(=O)Nc1ccc(C(=O)O)cc1	-6.0	7.7	3.7	-1.1	-5.4	x
CC(=O)Oc1ccc(C(=O)Cc2ccc3ccccc3n2)c(O)c1C	0.4	-3.1	9.4	-4.8	-7.6	x
COCC1=C(C(=O)OC(C)OC(=O)OC(C)C)N2C(=O)[C@@H](NC(=O)/C(=N\OC)c3csc(N)n3)[C@H]2SC1 (some centres undefined)	-2.0	-1.3	-4.7	-3.0	4.2	x
COc1ccccc1N1C(=O)c2ccccc2NC1c1ccncc1 (centres undefined)	-1.0	2.5	5.7	-1.2	-8.6	x
O=C(O)CCCCCCNC(=O)c1cncc(O)c1	-0.7	23.1*	-0.7	-1.9	8.4	-1.8
Cc1ccc(-c2nnc3n2N=C(c2ccc(-c4ccccc4)cc2)CS3)cc1	-0.2	-11.9	x	4.6	x	x
COc1ccc(C(=O)OCCCN(C)C2CN(Cc3cn(Cc4ccc([N+](=O)[O-])cc4)nn3)S(=O)(=O)C2)cc1OC (centres undefined)	-12.2	4.7	x	3.9	x	x
COc1ccccc1NC(=S)NCCN1CCOCC1	-2.2	17.1*	-3.1	-4.5	-5.0	3.1
CCNC(=S)NNC(=O)c1ccc(OC)cc1	-4.3	17.4*	3.1	-2.0	2.4	7.0
COc1ccc(-n2c(SCC(=O)Nc3ccc(S(=O)(=O)Nc4nccs4)cc3)nnc2-c2ccccc2)cc1	-20.7	-18.5	x	3.7	x	x
O=C(C1CCC(CNc2nc(=S)[nH]c3ccccc23)CC1)N1CCN(c2ccc(F)cc2)CC1 (centres undefined)	-2.0	20.0*	-7.5	0.5	-2.4	-11.8
CCc1ccccc1NC(=O)c1onc(C)c1Cl	-1.2	32.1*	3.2	-5.4	3.1	-2.3
NC(=O)c1sc2nc(-c3ccccc3)ccc2c1N	2.0	2.4	-22.3	4.1	-6.3	x
O=C(CSc1nc2ccccc2o1)c1cc2ccccc2oc1=O	19.4	2.0	-4.1	9.7	-2.7	x
S=c1[nH]nc(-c2cc(-c3ccccc3)n[nH]2)n1/N=C/c1cccc2ccccc12	1.5	4.7	x	17.2	x	x
O=C(CSc1nc2sc3c(c2c(=O)n1-c1ccc(Cl)cc1)CCC3)Nc1ccc(C(=O)O)cc1	-7.4	-0.6	x	-0.5	x	x
COc1ccc(OCc2cc(C(=O)N3CCCC(O)C3)no2)c2ccccc12 (centres undefined)	1.7	17.6*	-0.6	0.1	-0.9	0.3
COC(=O)c1ccc(Oc2nc3c(c(=O)n(C)c(=O)n3C)n2CCC(C)C)cc1	-2.9	28.2*	5.0	-0.6	2.2	-3.4
C=CCn1c(SCc2c(Cl)cccc2Cl)nnc1-c1cccc(C)c1	3.9	-5.9	x	0.1	x	x
O=C(CNC(=O)C1CCCCC1)Nc1ccccc1Cl	-6.5	80.5*	7.9	-0.6	5.1	-0.9
COC(=O)[C@]12C[C@H](CC(=O)NCc3ccccc3)C(=O)N(Cc3cccc4ccccc34)C1=C[C@H](C1CCCC1)O[C@@H]2C	12.4	-2.0	x	-4.8	x	x
CCOc1ccc(CCNS(=O)(=O)c2cccc3nsnc23)cc1OCC	5.7	17.4*	6.2	1.3	7.1	-0.8
CC(CCc1ccccc1)NC(=O)CSc1cccc[n+]1[O-] (centres undefined)	3.4	18.9*	-0.9	-4.3	9.0	-0.1
